{"data": "Assay results from different studies"}
{"Structure (SMILES)": "O=c1c(O[C@@H]2O[C@H](CO)[C@@H](O)[C@H](O)[C@H]2O)c(-c2ccc(O)c(O)c2)oc2cc(O)cc(O)c12", "cell line": "SW780", "test": "cell growth or viability, ATP luminescence", "setting": "72 h", "IC50 [µM]": 20.1}
{"Structure (SMILES)": "O=C(O)/C=C/c1ccc(O)c(O)c1", "cell line": "PaCa-2", "test": "cell growth or viability, MTT", "IC50 [µM]": 5.1}
{"Structure (SMILES)": "FC(F)(F)c1ccc(C(c2c[nH]c3ccccc23)c2c[nH]c3ccccc23)cc1", "cell line": "LNCaP", "test": "cell growth or viability, MTT", "setting": "48 h", "IC50 [µM]": 13}
{"Structure (SMILES)": "COc1cc(-c2[o+]c3cc(O)cc(O)c3cc2O[C@@H]2O[C@H](CO)[C@@H](O)[C@H](O)[C@H]2O)ccc1O", "cell line": "SW780", "test": "cell growth or viability, ATP luminescence", "setting": "72 h", "IC50 [µM]": 137}
{"Structure (SMILES)": "COc1cc2c(Oc3ccc(NC(=O)C4(C(=O)Nc5ccc(F)cc5)CC4)cc3F)ccnc2cc1OCCCN1CCOCC1", "cell line": "Rh4", "test": "cell growth or viability", "setting": "72 h", "IC50 [µM]": 0.22}
{"Structure (SMILES)": "C[C@H](Nc1ncnc2nc[nH]c12)c1cc2cccc(Cl)c2c(=O)n1-c1ccccc1", "cell line": "CD4+ T", "test": "IL-2 release, inhibitor", "IC50 [µM]": 0.0019}
{"Structure (SMILES)": "COc1cc2nccc(Oc3ccc(NC(=O)C4(C(=O)Nc5ccc(F)cc5)CC4)cc3)c2cc1OC", "cell line": "Rh4", "test": "cell growth or viability", "setting": "72 h", "IC50 [µM]": 3.09}
{"Structure (SMILES)": "CC(C)n1cc(C(c2ccc(/C=C/C(=O)O)s2)c2cn(C(C)C)c3ccccc23)c2ccccc21", "cell line": "LNCaP", "test": "cell growth or viability, MTT", "setting": "48 h", "IC50 [µM]": 26}
{"Structure (SMILES)": "COc1cc(-c2oc3cc(O)cc(O)c3c(=O)c2O)ccc1O", "cell line": "SW780", "test": "cell growth or viability, ATP luminescence", "setting": "72 h", "IC50 [µM]": 12.5}
{"Structure (SMILES)": "COc1cc(Nc2nc(C#N)cc3c(-c4ccccc4)n[nH]c23)cc(OC)c1OC", "cell line": "MIA PaCa-2", "test": "cell growth or viability, MTS", "setting": "48 h", "IC50 [µM]": 3}
{"Structure (SMILES)": "CC(C)C[C@H](NC(=O)[C@H](Cc1ccccc1)NC(=O)c1cnccn1)B(O)O", "cell line": "COV434", "test": "cell growth or viability, ATP luminescence", "IC50 [µM]": 0.016}
{"Structure (SMILES)": "Cc1cc(Nc2ncc(Cl)c(Nc3ccccc3S(=O)(=O)C(C)C)n2)c(OC(C)C)cc1C1CCNCC1", "cell line": "Rh4", "test": "cell growth or viability", "setting": "72 h", "IC50 [µM]": 0.34}
{"Structure (SMILES)": "COc1ccc(C(=O)O[C@@H]2CN3Cc4c(cc5c(c4OC)OCO5)[C@@]24C=C[C@H](OC)C[C@@H]34)cc1OC", "cell line": "MOLT-4", "test": "cell growth or viability, WST-1", "IC50 [µM]": 7.4}
{"Structure (SMILES)": "CC/C(=C(\\c1ccc(O)cc1)c1ccc(OCCN(C)C)cc1)c1ccccc1", "cell line": "T47D", "test": "cell growth or viability", "setting": "5 days", "IC50 [µM]": 2.16}
{"Structure (SMILES)": "O=C1CCCCC1C1C2C=CC=CC1/C(=C/c1ccccc1)C2 (centres unmarked)", "cell line": "Jurkat", "test": "cell growth or viability, flow cytometry", "IC50 [µM]": 0.082}
{"Structure (SMILES)": "COc1c2c(cc3c1OCO3)[C@]13C=C[C@H](OC)C[C@H]1N(C2)C[C@H]3OC(=O)c1cccc(C)c1", "cell line": "MOLT-4", "test": "cell growth or viability, WST-1", "IC50 [µM]": "> 10"}
{"Structure (SMILES)": "Cn1cc(C(c2cccc(/C=C/C(=O)O)c2)c2cn(C)c3ccccc23)c2ccccc21", "cell line": "LNCaP", "test": "cell growth or viability, MTT", "setting": "48 h", "IC50 [µM]": "> 20"}
{"Structure (SMILES)": "OC[C@H]1O[C@@H](Oc2cc3c(O)cc(O)cc3[o+]c2-c2ccc(O)c(O)c2)[C@H](O)[C@@H](O)[C@@H]1O", "cell line": "SW780", "test": "cell growth or viability, ATP luminescence", "setting": "72 h", "IC50 [µM]": 169}
{"Structure (SMILES)": "O=C(O)/C=C/c1ccc(C(c2c[nH]c3ccccc23)c2c[nH]c3ccccc23)s1", "cell line": "LNCaP", "test": "cell growth or viability, MTT", "setting": "48 h", "IC50 [µM]": 55}
{"Structure (SMILES)": "COc1cc(Nc2nccc(-c3cnn4nc(OC)ccc34)n2)cc(C(F)(F)F)c1", "cell line": "LN-229", "test": "cell growth or viability, ATP luminescence", "IC50 [µM]": 0.58}
{"Structure (SMILES)": "CC(=O)c1cccc(/N=N/c2cc(/C=C/C(=O)O)ccc2O)c1", "cell line": "PaCa-2", "test": "cell growth or viability, MTT", "IC50 [µM]": "> 50"}
{"Structure (SMILES)": "O=C1CCCCC1C1C2C=CC=CC1C(CCCCOC1CCCCO1)=C2 (centres unmarked)", "cell line": "Jurkat", "test": "cell growth or viability, flow cytometry", "IC50 [µM]": 0.135}
{"Structure (SMILES)": "COc1cccc(C(=O)O[C@@H]2CN3Cc4c(cc5c(c4OC)OCO5)[C@@]24C=C[C@H](OC)C[C@@H]34)c1", "cell line": "MOLT-4", "test": "cell growth or viability, WST-1", "IC50 [µM]": "> 10"}
{"Structure (SMILES)": "COc1nc(OCc2cccc(-c3ccccc3)c2C)ccc1CNCCNC(C)=O", "cell line": "MC-38", "test": "cell growth or viability, MTT", "IC50 [µM]": 2.9}
{"Structure (SMILES)": "Cc1c[nH]c(/C=C2\\C(=O)Nc3ccccc32)c1CCC(=O)O", "cell line": "SW780", "test": "cell growth or viability, MTT", "setting": "5 days", "IC50 [µM]": 6}
{"Structure (SMILES)": "CC(=O)c1cccc(N=Nc2c(C(=O)O)cc(O)c(O)c2O)c1", "cell line": "PaCa-2", "test": "cell growth or viability, MTT", "IC50 [µM]": 9.6}
{"Structure (SMILES)": "COC(=O)CCC1=CC2C=CC=CC1C2C1CCCCC1=O (centres unmarked)", "cell line": "Jurkat", "test": "cell growth or viability, flow cytometry", "IC50 [µM]": 0.159}
{"Structure (SMILES)": "NCc1cc2c(-c3ccccc3)n[nH]c2c(Nc2ccccc2)n1", "cell line": "MIA PaCa-2", "test": "cell growth or viability, MTS", "setting": "48 h", "IC50 [µM]": 2.3}
{"Structure (SMILES)": "CC[C@@]1(O)C(=O)OCc2c1cc1n(c2=O)Cc2cc3ccccc3nc2-1", "cell line": "RPMI 8402", "test": "cell growth or viability, MTT", "setting": "96 h", "IC50 [µM]": 0.004}
{"Structure (SMILES)": "C#Cc1cccc(Nc2ncnc3cc(OCCOC)c(OCCOC)cc23)c1", "cell line": "PaCa-2", "test": "cell growth or viability, MTT", "IC50 [µM]": 0.06}
{"Structure (SMILES)": "CC(C)(C)SCCCC1=CC2C=CC=CC1C2C1CCCCC1=O (centres unmarked)", "cell line": "Jurkat", "test": "cell growth or viability, flow cytometry", "IC50 [µM]": 0.057}
{"Structure (SMILES)": "CN1CCN(c2ccc3nc(-c4c(N)c5c(F)cccc5[nH]c4=O)[nH]c3c2)CC1", "cell line": "SW780", "test": "cell growth or viability, MTT", "setting": "5 days", "IC50 [µM]": 0.45}
